Reference: ChEMBL document CHEMBL4689842, “EUbOPEN Chemogenomics Library wave 1” (2021)

How the values were obtained:
Type in all cases: toxicity, cell-based
[1] = test system: Fibroblast; assay: Multiplex assay against human fibroblast
Method in brief: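 Four dyes were applied at seeding to live cells: Hoechst33342, BioTracker Green Microtubule Cytoskeleton Dye, MitoTracker Red and Annexin V Alexa Fluor 680. Imaging after compound addition used a CQ1 microscope at 37°C and 5% CO2. CellPathfinder machine-learning gating then sorted cells into Hoechst high-intensity objects or normal cells, normal cells into healthy, pyknosed or fragmented nuclei, and pyknosed cells into mitotic or apoptotic, with tubulin, mitochondrial-mass and membrane-permeability phenotypes given as per cents of healthy-nucleus cells.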

[2] = test system: HEK-293T; assay: Incucyte cell viability with HEK293T; conditions: human, 10 µM, compound concentration 10 uM; further: filed as whole numbers so only -1 and 0 and 1 occur
[3] = test system: Fibroblast; assay: Incucyte cell viability with human fibroblast; conditions: 10 µM, compound concentration 10 uM; further: filed as whole numbers so only -1 and 0 and 1 occur
[4] = test system: U2OS; assay: Incucyte cell viability with U2OS; conditions: human, 10 µM, compound concentration 10 uM; further: filed as whole numbers so only -1 and 0 and 1 occur
[5] = 12 h, 1 µM, compound concentration 1 uM, replicate 1
[6] = 12 h, 1 µM, compound concentration 1 uM, replicate 2
[7] = 12 h, 10 µM, compound concentration 10 uM, replicate 1
[8] = 12 h, 10 µM, compound concentration 10 uM, replicate 2
[9] = 24 h, 1 µM, compound concentration 1 uM, replicate 1
[10] = 24 h, 1 µM, compound concentration 1 uM, replicate 2
[11] = 24 h, 10 µM, compound concentration 10 uM, replicate 1
[12] = 24 h, 10 µM, compound concentration 10 uM, replicate 2
[13] = 48 h, 1 µM, compound concentration 1 uM, replicate 1
[14] = 48 h, 1 µM, compound concentration 1 uM, replicate 2
[15] = 48 h, 10 µM, compound concentration 10 uM, replicate 1
[16] = 48 h, 10 µM, compound concentration 10 uM, replicate 2
[17] = 0 h, replicate number 1, timepoint 0 hours
[18] = 6 h, replicate number 1, timepoint 6 hours
[19] = 6 h, replicate number 2, timepoint 6 hours
[20] = 12 h, replicate number 1, timepoint 12 hours
[21] = 18 h, replicate number 1, timepoint 18 hours
[22] = 24 h, replicate number 1, timepoint 24 hours

SMILES: Nc1nc2c(c(N3CCNCC3)n1)CCC1=C2[C@@H]2CCCC[C@@H]2O1
- Population Apoptotic (%) [1, 5]: 67%
- Population Fragmented Nuclei (%) [1, 5]: 37%
- Population Healthy Nuclei (%) [1, 5]: 42%
- Population Hoechst High Intensity Objects (%) [1, 5]: 15%
- Population Membrane Permeable-Phenotype (%) [1, 5]: 10%
- Population Mitochondria Different-Phenotype (%) [1, 5]: 1%
- Population Mitotic Cells (%) [1, 5]: 32%
- Population Normal (%) [1, 5]: 84%
- Population Pyknosed Nuclei (%) [1, 5]: 20%
- Population Tubulin-Different-Phenotype (%) [1, 5]: 20%
- Total Cell Count [1, 5]: 182
- Population Apoptotic (%) [1, 6]: 0%
- Population Fragmented Nuclei (%) [1, 6]: 20%
- Population Healthy Nuclei (%) [1, 6]: 61%
- Population Membrane Permeable-Phenotype (%) [1, 6]: 8%
- Population Mitochondria Different-Phenotype (%) [1, 6]: 27%
- Population Mitotic Cells (%) [1, 6]: 100%
- Population Pyknosed Nuclei (%) [1, 6]: 18%
- Population Tubulin-Different-Phenotype (%) [1, 6]: 21%
- Total Cell Count [1, 6]: 71
- Population Apoptotic (%) [1, 7]: 56%
- Population Fragmented Nuclei (%) [1, 7]: 22%
- Population Healthy Nuclei (%) [1, 7]: 34%
- Population Hoechst High Intensity Objects (%) [1, 7]: 42%
- Population Membrane Permeable-Phenotype (%) [1, 7]: 4%
- Population Mitochondria Different-Phenotype (%) [1, 7]: 13%
- Population Mitotic Cells (%) [1, 7]: 43%
- Population Normal (%) [1, 7]: 57%
- Population Pyknosed Nuclei (%) [1, 7]: 43%
- Population Tubulin-Different-Phenotype (%) [1, 7]: 52%
- Total Cell Count [1, 7]: 220
- Population Apoptotic (%) [1, 8]: 27%
- Population Fragmented Nuclei (%) [1, 8]: 9%
- Population Healthy Nuclei (%) [1, 8]: 68%
- Population Hoechst High Intensity Objects (%) [1, 8]: 3%
- Population Membrane Permeable-Phenotype (%) [1, 8]: 25%
- Population Mitochondria Different-Phenotype (%) [1, 8]: 87%
- Population Mitotic Cells (%) [1, 8]: 72%
- Population Normal (%) [1, 8]: 96%
- Population Pyknosed Nuclei (%) [1, 8]: 21%
- Population Tubulin-Different-Phenotype (%) [1, 8]: 92%
- Total Cell Count [1, 8]: 106
- Population Apoptotic (%) [1, 9]: 55%
- Population Fragmented Nuclei (%) [1, 9]: 30%
- Population Healthy Nuclei (%) [1, 9]: 50%
- Population Hoechst High Intensity Objects (%) [1, 9]: 24%
- Population Membrane Permeable-Phenotype (%) [1, 9]: 21%
- Population Mitochondria Different-Phenotype (%) [1, 9]: 2%
- Population Mitotic Cells (%) [1, 9]: 44%
- Population Normal (%) [1, 9]: 75%
- Population Pyknosed Nuclei (%) [1, 9]: 19%
- Population Tubulin-Different-Phenotype (%) [1, 9]: 47%
- Total Cell Count [1, 9]: 198
- Population Apoptotic (%) [1, 10]: 20%
- Population Fragmented Nuclei (%) [1, 10]: 22%
- Population Healthy Nuclei (%) [1, 10]: 57%
- Population Hoechst High Intensity Objects (%) [1, 10]: 8%
- Population Membrane Permeable-Phenotype (%) [1, 10]: 6%
- Population Mitochondria Different-Phenotype (%) [1, 10]: 20%
- Population Mitotic Cells (%) [1, 10]: 80%
- Population Normal (%) [1, 10]: 91%
- Population Pyknosed Nuclei (%) [1, 10]: 20%
- Population Tubulin-Different-Phenotype (%) [1, 10]: 16%
- Total Cell Count [1, 10]: 82
- Population Apoptotic (%) [1, 11]: 57%
- Population Fragmented Nuclei (%) [1, 11]: 20%
- Population Healthy Nuclei (%) [1, 11]: 36%
- Population Hoechst High Intensity Objects (%) [1, 11]: 45%
- Population Membrane Permeable-Phenotype (%) [1, 11]: 12%
- Population Mitochondria Different-Phenotype (%) [1, 11]: 16%
- Population Mitotic Cells (%) [1, 11]: 42%
- Population Normal (%) [1, 11]: 55%
- Population Pyknosed Nuclei (%) [1, 11]: 43%
- Population Tubulin-Different-Phenotype (%) [1, 11]: 43%
- Total Cell Count [1, 11]: 240
- Population Apoptotic (%) [1, 12]: 33%
- Population Fragmented Nuclei (%) [1, 12]: 8%
- Population Healthy Nuclei (%) [1, 12]: 46%
- Population Hoechst High Intensity Objects (%) [1, 12]: 2%
- Population Membrane Permeable-Phenotype (%) [1, 12]: 22%
- Population Mitochondria Different-Phenotype (%) [1, 12]: 79%
- Population Mitotic Cells (%) [1, 12]: 66%
- Population Normal (%) [1, 12]: 97%
- Population Pyknosed Nuclei (%) [1, 12]: 45%
- Population Tubulin-Different-Phenotype (%) [1, 12]: 69%
- Total Cell Count [1, 12]: 109
- Population Apoptotic (%) [1, 13]: 71%
- Population Fragmented Nuclei (%) [1, 13]: 44%
- Population Healthy Nuclei (%) [1, 13]: 45%
- Population Hoechst High Intensity Objects (%) [1, 13]: 34%
- Population Membrane Permeable-Phenotype (%) [1, 13]: 10%
- Population Mitochondria Different-Phenotype (%) [1, 13]: 1%
- Population Mitotic Cells (%) [1, 13]: 28%
- Population Normal (%) [1, 13]: 65%
- Population Pyknosed Nuclei (%) [1, 13]: 10%
- Population Tubulin-Different-Phenotype (%) [1, 13]: 22%
- Total Cell Count [1, 13]: 296
- Population Apoptotic (%) [1, 14]: 41%
- Population Fragmented Nuclei (%) [1, 14]: 34%
- Population Healthy Nuclei (%) [1, 14]: 56%
- Population Membrane Permeable-Phenotype (%) [1, 14]: 13%
- Population Mitochondria Different-Phenotype (%) [1, 14]: 2%
- Population Mitotic Cells (%) [1, 14]: 58%
- Population Pyknosed Nuclei (%) [1, 14]: 9%
- Population Tubulin-Different-Phenotype (%) [1, 14]: 36%
- Total Cell Count [1, 14]: 204
- Population Apoptotic (%) [1, 15]: 41%
- Population Fragmented Nuclei (%) [1, 15]: 20%
- Population Healthy Nuclei (%) [1, 15]: 50%
- Population Hoechst High Intensity Objects (%) [1, 15]: 49%
- Population Membrane Permeable-Phenotype (%) [1, 15]: 6%
- Population Mitochondria Different-Phenotype (%) [1, 15]: 11%
- Population Mitotic Cells (%) [1, 15]: 58%
- Population Normal (%) [1, 15]: 50%
- Population Pyknosed Nuclei (%) [1, 15]: 29%
- Population Tubulin-Different-Phenotype (%) [1, 15]: 58%
- Total Cell Count [1, 15]: 244
- Population Apoptotic (%) [1, 16]: 38%
- Population Fragmented Nuclei (%) [1, 16]: 27%
- Population Healthy Nuclei (%) [1, 16]: 49%
- Population Hoechst High Intensity Objects (%) [1, 16]: 47%
- Population Membrane Permeable-Phenotype (%) [1, 16]: 9%
- Population Mitochondria Different-Phenotype (%) [1, 16]: 10%
- Population Mitotic Cells (%) [1, 16]: 61%
- Population Normal (%) [1, 16]: 52%
- Population Pyknosed Nuclei (%) [1, 16]: 23%
- Population Tubulin-Different-Phenotype (%) [1, 16]: 52%
- Total Cell Count [1, 16]: 215
- Growth Rate [2, 17]: 0
- Growth Rate [2, 18]: 1
- Growth Rate [2, 19]: 0
- Growth Rate [2, 20]: 1
- Growth Rate ([2]; 12 h, replicate number 2, timepoint 12 hours): 0
- Growth Rate [2, 21]: 0
- Growth Rate [2, 22]: 0
- Growth Rate [3, 17]: 0
- Growth Rate [3, 18]: 1
- Growth Rate [3, 19]: 0
- Growth Rate [3, 20]: 0
- Growth Rate [3, 21]: 0
- Growth Rate [3, 22]: 0
- Growth Rate ([4]; 0 h, replicate number 2, timepoint 0 hours): 0
- Growth Rate [4, 19]: 1
- Growth Rate [4, 20]: 1
- Growth Rate [4, 21]: 1
- Growth Rate [4, 22]: 1
